Test results taken from ChEMBL document CHEMBL3779833, “Hydroxyurea derivatives of irofulven with improved antitumor efficacy” (Bioorg Med Chem Lett, 2016).

Experiments:
[1] = Cytotoxicity against human CHRF-288-11 cells after 48 hrs by trypan blue exclusion assay; format: cell-based
Method in brief: (§1)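 Cells exposed to drug for 48 h; growth measured by trypan blue exclusion. IC50 is the concentration giving 50% growth inhibition; values reported in nM.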

[2] = Cytotoxicity against human MV522 cells after 48 hrs by trypan blue exclusion assay; format: functional, cell-based; conditions: MV522, 48 h; method in brief: as §1

Molecule CC(=O)ON(CC1=C(C)C=C2C(=O)[C@](C)(O)C3(CC3)C(C)=C21)C(N)=O has an IC50 [1] of 1900 nM.

NC(=O)NO [HYDROXYUREA] gave an IC50 [2] of over 650000 nM.
